Experimental data collected from several papers.
Effect on: enzyme activity
Mode: inhibitor
CDK2 with cyclin A: Cyclin-dependent kinase 2, with cyclin A (CDK2, Homo sapiens, UniProt P24941)
CDK2 with cyclin E: Cyclin-dependent kinase 2, with cyclin E (CDK2, Homo sapiens, UniProt P24941)

| SMILES | target | assay | setting | remaining activity [%] |
| --- | --- | --- | --- | --- |
| Cc1cnc(NC2CCOCC2)nc1-n1cnc(C(=O)NC(CN)c2cc(F)cc(Cl)c2)c1 (stereo not shown) | CDK2 with cyclin A | radiometric | 1 µM | 3 |
| O=C(Nc1cnn(-c2csc(C(=O)NC3COC3)c2)c1)Nc1ccccc1Cl | Cyclin-dependent kinase 2, with cyclin E2 (CDK2, Homo sapiens, UniProt P24941) |  | 5 µM | 107 |
| COc1cc(Cl)c(C(=O)N[C@@H](CN[C@H]2CC[C@@H](N)CC2)Cc2ccc(C#N)cc2)cc1-c1ccc(CN[C@H](C)c2ccc(C)cc2)o1 | CDK2 with cyclin E |  | 1 µM | 90 |
| COc1cc(Nc2cnc(C#N)c(O[C@H](C)CN(C)C)n2)ncc1-c1cnn(C)c1 | CDK2 with cyclin A | radiometric | 1 µM | 114 |
| FC(F)c1nc2ccccc2n1-c1nc(N2CCOCC2)nc(N2CCOCC2)n1 | CDK2 with cyclin A |  | 10 µM | 77 |
| Cc1sc(C(=O)NC2COC2)cc1-n1cc(NC(=O)Nc2c(F)cccc2Cl)cn1 | CDK2 with cyclin A |  | 10 µM | 98.3 |
| CC(C)(C)c1nc(-c2cccc(NS(=O)(=O)c3c(F)cccc3F)c2F)c(-c2ccnc(N)n2)s1 | Cyclin-dependent kinase 2, with cyclin A2 (CDK2, Homo sapiens, UniProt P24941) | radiometric | 1 µM | 72 |
| Cc1ccc(Nc2nccc(N(C)c3ccc4c(C)n(C)nc4c3)n2)cc1S(N)(=O)=O | CDK2 with cyclin E |  | 0.5 µM | 96.4 |
| Cc1ccc(C(=O)Nc2ccc(CN3CCN(C)CC3)c(C(F)(F)F)c2)cc1C#Cc1cnc2cccnn12 | Cyclin-dependent kinase 2 (CDK2, Homo sapiens, UniProt P24941) |  | 23.5 nM | 96 |
| O=C(Nc1cnn(-c2csc(C(=O)NC3COC3)c2)c1)Nc1c(F)cccc1Cl | Cyclin-dependent kinase 2, with cyclin A1 (CDK2, Homo sapiens, UniProt P24941) |  | 5 µM | 94.2 |
| CC(C)(O)[C@H]1CC[C@H](Nc2ccc3ncc(-c4cccc(C(F)(F)F)c4)n3n2)CC1 | CDK2 with cyclin E |  | 1 µM | 91.1 |
| CC(C)(C)c1nc2c(s1)c1nc(N)ncc1c1ccc(NS(=O)(=O)c3c(F)cccc3F)c(F)c12 | Cyclin-dependent kinase 2, with cyclin E1 (CDK2, Homo sapiens, UniProt P24941) | radiometric | 1 µM | 93 |
| CC(C)(C)C(=O)c1sc(NC2CCCCC2)nc1N | CDK2 with cyclin A |  | 10 µM | 13 |
